Results as given in ChEMBL document CHEMBL2413071, “Discovery of 2-methyl-1-{1-[(5-methyl-1H-indol-2-yl)carbonyl]piperidin-4-yl}propan-2-ol: a novel, potent and selective type 5 17β-hydroxysteroid dehydrogenase inhibitor” (Bioorg Med Chem, 2013).
Activity calls are given as the source filed them. The rule behind the calls is not given here.

Key:
[1] = target: T1, Aldo-keto reductase family 1 member C3 (Homo sapiens, UniProt P42330); assay: Inhibition of human 17beta-HSD5 expressed in HEK293 cells using androstenedione as substrate assessed as testosterone synthesis after 4 hrs; type: cell-based
T1 sequence (P42330 whole entry): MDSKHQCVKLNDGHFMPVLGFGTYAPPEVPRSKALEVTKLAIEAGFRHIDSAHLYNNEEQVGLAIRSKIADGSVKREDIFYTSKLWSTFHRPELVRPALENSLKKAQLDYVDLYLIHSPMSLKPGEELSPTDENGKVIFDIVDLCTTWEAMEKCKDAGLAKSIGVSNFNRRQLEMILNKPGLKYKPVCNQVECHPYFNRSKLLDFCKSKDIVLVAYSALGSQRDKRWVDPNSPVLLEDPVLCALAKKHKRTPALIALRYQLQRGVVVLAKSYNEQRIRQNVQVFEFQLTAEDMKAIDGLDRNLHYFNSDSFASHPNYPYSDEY
Outline: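 HEK293 cells stably expressing human 17β-HSD5 were seeded at 2×10^4 cells/well in D-MEM/10% FBS and incubated overnight at 37 °C, 5% CO2. Androstenedione (final 300 nmol/mL) was added with compound. After 4 h, supernatant testosterone was measured by DELFIA immunoassay.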

[2] = Plasma concentration in ICR mouse at 30 mg/kg, po after 1 hr by HPLC analysis; type: ADME, organism-based; parameters: dose 30 mg/kg, route oral
Outline: (§1)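 ICR mice were dosed orally, and blood was collected 1 or 4 h later. Compound was extracted from plasma with acetonitrile and quantified by HPLC.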

[3] = Plasma concentration in ICR mouse at 30 mg/kg, po after 4 hrs by HPLC analysis; type: ADME, organism-based; parameters: dose 30 mg/kg, route oral; outline: as §1
[4] = Solubility of the compound at pH 6.8; type: physicochemical; settings: buffer
Outline: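 A 10 mM DMSO solution (13 μL) was added to 1 mL of Japanese Pharmacopoeia second disintegration fluid (pH 6.8) and shaken at 25 °C for 20 h. Solubility was calculated from the LC peak-area ratio of sample to standard.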

[5] = Permeability of the compound after 2 hrs at pH 6.5 by PAMPA; type: ADME; settings: read-out: permeability
Outline: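 PAMPA used a donor at pH 6.5 (universal buffer, 10% DMSO, typical final sample 50 μM, filtered) and an acceptor at pH 7.4, separated by a filter coated with 20% lecithin in dodecane. Plates were incubated at 25 °C for 2 h under saturated humidity. Both compartments were quantified by UV spectrum (270-400 nm) against standards, with a mass balance correction; Pe was then calculated.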

[6] = target: T1, Aldo-keto reductase family 1 member C3; assay: Inhibition of human 17beta-HSD5 expressed in human CWR22R cells using androstenedione as substrate assessed as testosterone synthesis after 4 hrs; type: cell-based
Outline: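 CWR22R cells were seeded at 2×10^4 cells/well in RPMI-1640/10% FBS and incubated overnight at 37 °C, 5% CO2. Compound was added with androstenedione (final 300 nmol/mL). After 4 h, supernatant testosterone was quantified by DELFIA.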

Cytochrome P450 2C19 = Cytochrome P450 2C19 (Homo sapiens, UniProt P33261); assay: Inhibition of CYP2C19 (unknown origin); type: ADME
Cytochrome P450 2C19, sequence (P33261 whole entry): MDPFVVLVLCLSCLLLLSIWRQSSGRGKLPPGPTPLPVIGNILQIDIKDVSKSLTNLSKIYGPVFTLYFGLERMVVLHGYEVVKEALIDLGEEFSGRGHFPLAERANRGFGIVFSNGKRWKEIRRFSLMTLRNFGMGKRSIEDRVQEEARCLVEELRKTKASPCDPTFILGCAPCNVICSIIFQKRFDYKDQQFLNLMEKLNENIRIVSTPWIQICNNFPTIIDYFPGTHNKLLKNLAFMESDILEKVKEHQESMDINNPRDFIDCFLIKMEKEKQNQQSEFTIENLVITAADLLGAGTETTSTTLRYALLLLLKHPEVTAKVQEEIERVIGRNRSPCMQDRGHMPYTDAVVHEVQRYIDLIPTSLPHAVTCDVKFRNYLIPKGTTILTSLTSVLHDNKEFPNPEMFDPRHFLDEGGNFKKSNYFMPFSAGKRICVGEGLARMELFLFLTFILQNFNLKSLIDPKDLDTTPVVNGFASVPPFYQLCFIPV

Cytochrome P450 2D6 = Cytochrome P450 2D6 (Homo sapiens, UniProt P10635); assay: Inhibition of CYP2D6 (unknown origin); type: ADME
Cytochrome P450 2D6, sequence (P10635 whole entry): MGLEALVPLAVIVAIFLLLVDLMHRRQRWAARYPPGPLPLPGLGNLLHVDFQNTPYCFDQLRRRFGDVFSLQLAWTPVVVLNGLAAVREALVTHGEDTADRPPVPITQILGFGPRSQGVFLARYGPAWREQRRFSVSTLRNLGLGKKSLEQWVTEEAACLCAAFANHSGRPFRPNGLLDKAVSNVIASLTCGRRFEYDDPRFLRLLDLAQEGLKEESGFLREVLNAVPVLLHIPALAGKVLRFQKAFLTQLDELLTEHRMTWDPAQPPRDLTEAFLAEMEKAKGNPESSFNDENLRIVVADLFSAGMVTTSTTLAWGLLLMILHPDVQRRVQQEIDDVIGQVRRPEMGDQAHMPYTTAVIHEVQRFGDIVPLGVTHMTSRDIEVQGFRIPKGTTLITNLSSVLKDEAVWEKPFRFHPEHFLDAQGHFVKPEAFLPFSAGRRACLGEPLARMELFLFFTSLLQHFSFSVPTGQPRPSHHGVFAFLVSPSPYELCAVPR

[7] = Oral bioavailability in Sprague-Dawley rat at 1 mg/kg; type: ADME, organism-based; settings: in vivo
Outline: (§2)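 Male Sprague-Dawley rats aged 8 weeks received a single 1 mg/kg dose. The iv vehicle was saline with 15% DMF and 20% PEG 400; the oral vehicle was water with 10% DMF and 10% propylene glycol. Blood was sampled at multiple times up to 24 h and spun at 16,000 g for 2 min at 4 °C. Plasma drug was measured by HPLC-MS/MS.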

Mus musculus [8] = assay: Inhibition of androstenedione-induced testosterone production in tumor of human CWR22R cells xenografted in BALB/c athymic nude mouse at 10 mg/kg, po treated 1 hr prior to androstenedione-challenge measured after 2 hrs; type: functional, organism-based; parameters: dose 10 mg/kg
Outline: (§3)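 Male BALB/c athymic nude mice aged 4-6 weeks were castrated, then given subcutaneous CWR22R tumor cells (protease-digested fragments in RPMI 1640/20% FBS mixed 1:1 with Matrigel) into each flank. About 3 weeks later, size-matched mice were randomized (n = 4/group) and dosed orally. Androstenedione (1 ng/100 mm3 tumor) was injected intratumorally 1 h post-dose. Tumors were removed at 2 h, homogenized in 200 mmol/L phosphate pH 7.4, and extracted with tert-butyl methyl ether; testosterone was read by DELFIA.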

Cytochrome P450 3A4 = Cytochrome P450 3A4 (Homo sapiens, UniProt P08684); assay: Inhibition of CYP3A4 (unknown origin) using nifedipine as substrate; type: ADME
Cytochrome P450 3A4, sequence (P08684 whole entry): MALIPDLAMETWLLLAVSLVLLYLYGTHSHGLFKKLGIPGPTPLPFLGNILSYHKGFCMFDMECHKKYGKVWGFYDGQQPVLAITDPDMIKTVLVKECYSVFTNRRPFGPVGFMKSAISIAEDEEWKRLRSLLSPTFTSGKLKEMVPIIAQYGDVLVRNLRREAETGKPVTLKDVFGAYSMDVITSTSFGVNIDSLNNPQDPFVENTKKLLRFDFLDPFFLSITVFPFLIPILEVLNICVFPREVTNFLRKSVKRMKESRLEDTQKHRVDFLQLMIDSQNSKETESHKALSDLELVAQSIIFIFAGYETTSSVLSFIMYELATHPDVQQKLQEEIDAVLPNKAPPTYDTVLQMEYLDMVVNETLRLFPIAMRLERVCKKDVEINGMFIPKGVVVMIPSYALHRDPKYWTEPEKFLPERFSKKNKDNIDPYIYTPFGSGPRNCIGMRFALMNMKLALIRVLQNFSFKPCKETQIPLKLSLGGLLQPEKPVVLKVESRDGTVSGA

[9] = Tmax in Sprague-Dawley rat at 1 mg/kg, po; type: ADME, organism-based; parameters: dose 1 mg/kg, route oral; settings: in vivo; outline: as §2
[10] = Volume of distribution at steady state in Sprague-Dawley rat at 1 mg/kg, iv; type: ADME, organism-based; parameters: dose 1 mg/kg, route intravenous; settings: in vivo, read-out: Vdss; outline: as §2
[11] = AUC (0 to 24 hrs) in Sprague-Dawley rat at 1 mg/kg, po; type: ADME, organism-based; parameters: time < 24 hr, dose 1 mg/kg, route oral; settings: plasma; outline: as §2
[12] = target: T2, Aldo-keto reductase family 1 member C2 (Homo sapiens, UniProt P52895); assay: Inhibition of human AKR1C2-mediated 9,10-phenanthrenequinone reduction after 10 to 20 mins by spectrophotometry in presence of NADPH
T2 sequence (P52895 whole entry): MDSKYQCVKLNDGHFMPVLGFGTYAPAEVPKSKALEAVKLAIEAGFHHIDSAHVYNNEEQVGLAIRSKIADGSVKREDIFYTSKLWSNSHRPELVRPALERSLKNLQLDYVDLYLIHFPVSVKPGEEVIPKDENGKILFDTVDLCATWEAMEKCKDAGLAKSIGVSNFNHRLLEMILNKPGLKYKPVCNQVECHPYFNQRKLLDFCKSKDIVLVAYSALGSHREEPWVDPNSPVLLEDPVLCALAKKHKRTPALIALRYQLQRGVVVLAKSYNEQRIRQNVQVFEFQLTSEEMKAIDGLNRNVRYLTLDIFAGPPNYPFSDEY
Outline: (§4)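 Purified human AKR1C enzyme (final 10 μg/mL) was mixed with 9,10-phenanthrenequinone (4 μmol/L), NADPH (200 μmol/L) and compound in 100 mM potassium phosphate pH 6.0, at room temperature for 10-20 min. NADPH absorbance was read at 340 nm and normalized to no-enzyme (0%) and no-compound (100%) controls. IC50 was obtained by Sigmoid-Emax nonlinear regression.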

Mus musculus [13] = assay: Inhibition of androstenedione-induced testosterone production in tumor of human CWR22R cells xenografted in po dosed BALB/c athymic nude mouse treated 1 hr prior to androstenedione-challenge measured after 2 hrs; type: functional, organism-based; outline: as §3
Cytochrome P450 1A2 = target: T3, Cytochrome P450 1A2 (Homo sapiens, UniProt P05177); assay: Inhibition of CYP1A2 (unknown origin); type: ADME
T3 sequence (P05177 whole entry): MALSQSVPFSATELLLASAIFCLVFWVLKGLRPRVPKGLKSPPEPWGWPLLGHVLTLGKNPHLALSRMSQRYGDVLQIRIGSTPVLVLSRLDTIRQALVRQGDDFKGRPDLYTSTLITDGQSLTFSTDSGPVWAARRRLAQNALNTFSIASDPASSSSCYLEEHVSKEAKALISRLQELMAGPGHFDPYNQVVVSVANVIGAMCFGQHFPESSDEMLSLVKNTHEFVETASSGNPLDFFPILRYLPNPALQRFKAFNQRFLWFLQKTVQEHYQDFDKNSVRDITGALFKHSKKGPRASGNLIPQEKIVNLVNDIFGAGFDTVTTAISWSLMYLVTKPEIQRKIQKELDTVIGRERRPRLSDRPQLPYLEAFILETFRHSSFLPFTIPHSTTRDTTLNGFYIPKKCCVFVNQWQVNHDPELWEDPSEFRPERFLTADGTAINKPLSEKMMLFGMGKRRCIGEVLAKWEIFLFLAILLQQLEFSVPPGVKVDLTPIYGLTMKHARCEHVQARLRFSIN

[14] = target: Voltage-gated inwardly rectifying potassium channel KCNH2 (Homo sapiens, UniProt Q12809); assay: Inhibition of human ERG channel by Rb efflux assay
Voltage-gated inwardly rectifying potassium channel KCNH2, sequence (Q12809 whole entry): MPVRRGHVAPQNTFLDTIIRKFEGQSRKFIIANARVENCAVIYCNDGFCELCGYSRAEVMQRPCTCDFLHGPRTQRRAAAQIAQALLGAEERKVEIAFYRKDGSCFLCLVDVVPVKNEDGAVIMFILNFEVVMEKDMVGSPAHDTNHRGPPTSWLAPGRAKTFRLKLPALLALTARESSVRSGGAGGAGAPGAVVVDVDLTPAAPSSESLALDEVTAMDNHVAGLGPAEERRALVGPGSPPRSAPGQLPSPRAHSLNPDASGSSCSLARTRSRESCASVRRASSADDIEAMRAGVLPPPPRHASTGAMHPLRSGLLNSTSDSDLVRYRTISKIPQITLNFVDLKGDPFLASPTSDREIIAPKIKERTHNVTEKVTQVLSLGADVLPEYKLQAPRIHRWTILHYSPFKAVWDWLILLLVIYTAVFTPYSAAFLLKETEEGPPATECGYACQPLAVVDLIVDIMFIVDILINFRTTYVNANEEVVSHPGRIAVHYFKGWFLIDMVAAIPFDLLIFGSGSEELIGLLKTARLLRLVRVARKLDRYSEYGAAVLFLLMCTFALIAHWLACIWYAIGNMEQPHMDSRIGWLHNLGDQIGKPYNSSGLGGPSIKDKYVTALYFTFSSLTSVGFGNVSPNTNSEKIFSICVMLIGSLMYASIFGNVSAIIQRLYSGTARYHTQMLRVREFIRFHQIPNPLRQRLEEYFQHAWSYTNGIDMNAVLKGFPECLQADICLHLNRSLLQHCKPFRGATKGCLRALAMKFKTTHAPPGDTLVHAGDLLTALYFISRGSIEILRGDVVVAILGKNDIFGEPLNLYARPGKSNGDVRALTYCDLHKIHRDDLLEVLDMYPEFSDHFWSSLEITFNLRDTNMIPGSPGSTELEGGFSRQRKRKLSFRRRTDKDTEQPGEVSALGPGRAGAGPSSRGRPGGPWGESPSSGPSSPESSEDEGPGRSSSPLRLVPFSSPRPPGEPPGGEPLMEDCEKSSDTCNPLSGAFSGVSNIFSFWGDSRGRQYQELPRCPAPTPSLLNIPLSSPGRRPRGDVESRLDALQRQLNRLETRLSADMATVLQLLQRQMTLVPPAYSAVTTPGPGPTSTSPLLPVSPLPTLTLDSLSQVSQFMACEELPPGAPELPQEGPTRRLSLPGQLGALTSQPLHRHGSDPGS

[15] = AUC (0 to 24 hrs) in Sprague-Dawley rat at 1 mg/kg, iv; type: ADME, organism-based; parameters: time < 24 hr, dose 1 mg/kg, route intravenous; settings: plasma; outline: as §2
[16] = target: T1, Aldo-keto reductase family 1 member C3; assay: Inhibition of human AKR1C3-mediated 9,10-phenanthrenequinone reduction after 10 to 20 mins by spectrophotometry in presence of NADPH; outline: as §4
[17] = Half life in Sprague-Dawley rat at 1 mg/kg, iv; type: ADME, organism-based; parameters: dose 1 mg/kg, route intravenous; settings: in vivo; outline: as §2
Cytochrome P450 2C9 = Cytochrome P450 2C9 (Homo sapiens, UniProt P11712); assay: Inhibition of CYP2C9 (unknown origin); type: ADME
Cytochrome P450 2C9, sequence (P11712 whole entry): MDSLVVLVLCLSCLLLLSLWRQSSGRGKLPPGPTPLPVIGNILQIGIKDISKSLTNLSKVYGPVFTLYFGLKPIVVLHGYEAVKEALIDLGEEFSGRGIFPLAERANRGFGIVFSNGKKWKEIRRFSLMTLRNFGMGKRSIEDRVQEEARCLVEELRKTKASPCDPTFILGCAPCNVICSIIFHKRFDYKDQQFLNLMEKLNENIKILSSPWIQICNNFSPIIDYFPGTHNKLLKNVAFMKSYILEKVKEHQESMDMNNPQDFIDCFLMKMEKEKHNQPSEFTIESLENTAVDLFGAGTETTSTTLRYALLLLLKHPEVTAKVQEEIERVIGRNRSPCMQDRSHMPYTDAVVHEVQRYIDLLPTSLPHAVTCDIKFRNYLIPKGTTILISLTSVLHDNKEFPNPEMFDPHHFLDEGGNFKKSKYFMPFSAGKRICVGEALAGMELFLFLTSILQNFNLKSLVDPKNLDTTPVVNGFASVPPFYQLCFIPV

[18] = Total clearance in Sprague-Dawley rat at 1 mg/kg, iv; type: ADME, organism-based; parameters: dose 1 mg/kg, route intravenous; settings: in vivo; outline: as §2
[19] = Cmax in Sprague-Dawley rat at 1 mg/kg, po; type: ADME, organism-based; parameters: dose 1 mg/kg, route oral; settings: in vivo; outline: as §2

SMILES: O=C(c1cc2ccccc2[nH]1)N1CCC(CCO)C1 (centres undefined)
- IC50 [1]: 1100 nM

SMILES: O=C(c1cc2ccccc2[nH]1)N1CCCCC1CCO (centres undefined)
- IC50 [1]: 230 nM

SMILES: CC(C)(O)CC1CCN(C(=O)c2cc3ccccc3[nH]2)CC1
- concentration at 1 h [2]: 2610 nM
- IC50 [1]: 2.1 nM
- concentration at 4 h [3]: < 100 nM
- solubility [4]: > 100 µM
- Papp at 2 h [5]: 26 ×10⁻⁶ cm/s

SMILES: CC(=O)CC1CCN(C(=O)c2cc3ccccc3[nH]2)CC1
- IC50 [1]: 13 nM

SMILES: Cc1ccc2[nH]c(C(=O)N3CCN(CCO)CC3)cc2c1
- IC50 [1]: 770 nM

SMILES: Cc1ccc2[nH]c(C(=O)N3CCC(CC(=O)O)CC3)cc2c1
- IC50 [1]: > 10000 nM

SMILES: Cc1ccc2[nH]c(C(=O)N3CCC(CO)CC3)cc2c1
- IC50 [1]: 790 nM

SMILES: Cc1ccc2[nH]c(C(=O)N3CCC(CCO)CC3)cc2c1
- concentration at 1 h [2]: < 100 nM
- IC50 [1]: 37 nM
- concentration at 4 h [3]: < 100 nM
- solubility [4]: > 100 µM
- IC50 [6]: 58 nM
- Papp at 2 h [5]: > 30 ×10⁻⁶ cm/s

SMILES: Cc1ccc2[nH]c(C(=O)N3CC=CCC3)cc2c1
- IC50 [1]: 2800 nM

SMILES: CC(O)CC1CCN(C(=O)c2cc3ccccc3[nH]2)CC1 (centres undefined)
- IC50 [1]: 12 nM

SMILES: O=C(c1cc2ccccc2[nH]1)N1CC(CCO)C1
- IC50 [1]: 140 nM

SMILES: O=C(c1cc2ccccc2[nH]1)N1CCC(CCO)CC1
- IC50 [1]: 4.5 nM

SMILES: O=C(c1cc2ccccc2[nH]1)N1CCCC(CCO)C1 (centres undefined)
- IC50 [1]: 2100 nM

SMILES: Cc1ccc2[nH]c(C(=O)N3CCC(CC(C)(C)O)CC3)cc2c1
- IC50 (Cytochrome P450 2C19): > 25000 nM
- IC50 (Cytochrome P450 2D6): > 25000 nM
- bioavailability [7]: 65%
- inhibition (Mus musculus [8]): Active
- IC50 (Cytochrome P450 3A4): > 100000 nM
- Tmax [9]: 30 min
- Vd [10]: 1.7 L/kg
- concentration at 1 h [2]: 10900 nM
- AUC(0-t) at 24 h [11]: 255 ng·h/mL
- IC50 [1]: 0.34 nM
- concentration at 4 h [3]: 3100 nM
- IC50 [12]: > 20000 nM
- inhibition (Mus musculus [13]): Dose-dependent effect
- solubility [4]: > 100 µM
- IC50 (Cytochrome P450 1A2): > 25000 nM
- IC50 [14]: > 100000 nM
- AUC(0-t) at 24 h [15]: 395 ng·h/mL
- IC50 [16]: 24 nM
- half-life [17]: 27.6 min
- IC50 (Cytochrome P450 2C9): > 25000 nM
- IC50 [6]: 1.9 nM
- Papp at 2 h [5]: > 30 ×10⁻⁶ cm/s
- clearance [18]: 42 mL/min/kg
- Cmax [19]: 180 ng/mL

SMILES: COCCC1CCN(C(=O)c2cc3ccccc3[nH]2)CC1
- IC50 [1]: 33 nM

SMILES: Cc1ccc2[nH]c(C(=O)N3CCC(CCCO)CC3)cc2c1
- IC50 [1]: 160 nM

SMILES: O=C(NCCCCCO)c1cc2ccccc2[nH]1
- IC50 [1]: 1200 nM
